{
  "source": "ChEMBL document CHEMBL2385050",
  "about": "(J Med Chem, 2013)",
  "key": {"Estrogen receptor": {"biological_target": "T1, Estrogen receptor (Homo sapiens, UniProt P03372)", "T1 sequence (P03372 whole entry)": "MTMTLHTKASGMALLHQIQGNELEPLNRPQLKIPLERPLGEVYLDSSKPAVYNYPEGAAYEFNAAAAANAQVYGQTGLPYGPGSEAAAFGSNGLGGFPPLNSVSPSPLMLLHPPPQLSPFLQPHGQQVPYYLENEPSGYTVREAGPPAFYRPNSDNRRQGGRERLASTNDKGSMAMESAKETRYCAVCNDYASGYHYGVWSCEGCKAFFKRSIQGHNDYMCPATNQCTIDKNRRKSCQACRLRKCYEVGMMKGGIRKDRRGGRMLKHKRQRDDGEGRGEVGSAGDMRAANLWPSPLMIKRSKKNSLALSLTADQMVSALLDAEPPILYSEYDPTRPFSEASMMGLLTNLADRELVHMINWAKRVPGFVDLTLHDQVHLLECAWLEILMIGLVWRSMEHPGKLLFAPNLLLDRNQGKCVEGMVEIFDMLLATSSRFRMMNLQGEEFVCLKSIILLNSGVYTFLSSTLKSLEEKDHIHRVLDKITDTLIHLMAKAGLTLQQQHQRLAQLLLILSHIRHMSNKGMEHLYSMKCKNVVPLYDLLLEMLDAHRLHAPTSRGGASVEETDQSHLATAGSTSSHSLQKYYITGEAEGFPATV", "assay": "Displacement of fluorescent ES2 from human recombinant ERalpha after 2 hrs by fluorimetric analysis"}, "[1]": {"assay": "Apparent oral clearance in NOD/SCID mouse at 100 mg/kg, po by LC-MS-MS analysis", "assay_type": "ADME, organism-based", "design": "dose 100 mg/kg, route oral", "settings": "in vivo", "in_short": "(§1)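 Mixed E,Z material (E:Z 45:55 by LC-MS-MS), 100 mg/kg single oral gavage, 10-week-old female NOD/SCID mice. Each mouse bled once by tail vein (n = 3 per time point), sampling up to 24 h. Plasma E and Z isomers quantified by LC-MS-MS. Parameters are from mean plasma concentrations (n = 3).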"}, "Mus musculus [2]": {"system": "Mus musculus", "assay": "(§2) AUClast in NOD/SCID mouse at 100 mg/kg, po by LC-MS-MS analysis", "assay_type": "ADME, organism-based, Plasma", "design": "time 0 - last, dose 100 mg/kg, route oral", "settings": "in vivo", "in_short": "as §1"}, "[3]": {"assay": "Apparent volume of distribution during terminal phase in NOD/SCID mouse at 100 mg/kg, po by LC-MS-MS analysis", "assay_type": "ADME, organism-based", "design": "dose 100 mg/kg, route oral", "settings": "in vivo, read-out: Vz/F", "in_short": "as §1"}, "Mus musculus [4]": {"system": "Mus musculus", "assay": "Half life in NOD/SCID mouse at 100 mg/kg, po by LC-MS-MS analysis", "assay_type": "ADME, organism-based", "design": "dose 100 mg/kg, route oral", "settings": "in vivo", "in_short": "as §1"}, "Mus musculus [5]": {"system": "Mus musculus", "assay": "Cmax in NOD/SCID mouse at 100 mg/kg, po by LC-MS-MS analysis", "assay_type": "ADME, organism-based", "design": "dose 100 mg/kg, route oral", "settings": "in vivo", "in_short": "as §1"}, "Mus musculus [6]": {"system": "Mus musculus", "assay": "Tmax in NOD/SCID mouse at 100 mg/kg, po by LC-MS-MS analysis", "assay_type": "ADME, organism-based", "design": "dose 100 mg/kg, route oral", "settings": "in vivo", "in_short": "as §1"}, "Mus musculus [7]": {"system": "Mus musculus", "assay": "Clast in NOD/SCID mouse at 100 mg/kg, po by LC-MS-MS analysis", "assay_type": "ADME, organism-based", "design": "dose 100 mg/kg, route oral", "settings": "in vivo", "in_short": "as §1"}, "[8]": {"biological_target": "T2, Estrogen receptor (Homo sapiens) (UniProt P03372)", "T2 sequence (whole entry)": "T1 sequence (P03372 whole entry)", "assay": "Displacement of fluorescent ES2 from human recombinant ERalpha at 100 uM after 2 hrs by fluorimetric analysis relative to control", "in_short": "(§3)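 Fluorescence polarization competition with fluorescent estrogen ligand ES2 (9 nM) and recombinant human ER-α (30 nM) or ER-β (20 nM). Buffer: 100 mM potassium phosphate, 100 μg/mL BGG, 0.02% NaN3. Samples in methanol or methanol/dichloromethane; 2 h incubation protected from light. Read at Ex/Em 485/530 nm. Result is % polarization remaining vs vehicle control; mean of at least three experiments.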"}, "[9]": {"biological_target": "Estrogen receptor beta (Homo sapiens) (UniProt Q92731)", "sequence (Q92731 whole entry)": "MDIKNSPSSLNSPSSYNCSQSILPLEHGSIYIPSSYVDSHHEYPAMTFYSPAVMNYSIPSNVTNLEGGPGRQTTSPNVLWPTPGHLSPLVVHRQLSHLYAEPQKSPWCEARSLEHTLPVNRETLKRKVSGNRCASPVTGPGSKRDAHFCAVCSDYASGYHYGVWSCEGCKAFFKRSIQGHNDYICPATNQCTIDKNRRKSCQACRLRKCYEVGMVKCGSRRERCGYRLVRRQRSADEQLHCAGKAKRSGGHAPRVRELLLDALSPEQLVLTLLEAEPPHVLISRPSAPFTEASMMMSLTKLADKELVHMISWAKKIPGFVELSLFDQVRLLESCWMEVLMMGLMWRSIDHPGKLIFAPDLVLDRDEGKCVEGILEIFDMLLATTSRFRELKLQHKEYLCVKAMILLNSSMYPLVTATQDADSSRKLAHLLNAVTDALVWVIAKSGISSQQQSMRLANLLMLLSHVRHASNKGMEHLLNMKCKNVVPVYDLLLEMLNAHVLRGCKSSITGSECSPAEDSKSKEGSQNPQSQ", "assay": "Displacement of fluorescent ES2 from human recombinant ERbeta at 100 uM after 2 hrs by fluorimetric analysis relative to control", "in_short": "as §3"}, "Aromatase [10]": {"biological_target": "T3, Aromatase (Homo sapiens, UniProt P11511)", "T3 sequence (P11511 whole entry)": "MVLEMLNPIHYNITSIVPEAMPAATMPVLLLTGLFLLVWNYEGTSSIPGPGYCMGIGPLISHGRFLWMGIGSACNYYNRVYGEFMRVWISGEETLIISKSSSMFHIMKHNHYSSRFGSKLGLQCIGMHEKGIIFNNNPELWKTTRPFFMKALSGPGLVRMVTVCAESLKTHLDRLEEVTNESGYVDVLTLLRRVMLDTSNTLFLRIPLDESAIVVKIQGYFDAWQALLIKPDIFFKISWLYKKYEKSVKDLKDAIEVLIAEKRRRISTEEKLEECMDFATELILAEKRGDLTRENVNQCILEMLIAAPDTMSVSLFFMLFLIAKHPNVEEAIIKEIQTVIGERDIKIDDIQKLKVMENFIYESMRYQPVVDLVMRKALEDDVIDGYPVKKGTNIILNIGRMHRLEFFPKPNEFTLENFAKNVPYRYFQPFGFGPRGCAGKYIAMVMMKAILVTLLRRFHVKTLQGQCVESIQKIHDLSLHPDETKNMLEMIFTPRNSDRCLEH", "assay": "Inhibition of human recombinant microsomal aromatase-mediated 7-methoxy-4-trifluoromethylcoumarin conversion to 7-hydroxytrifluoromethylcoumarin preincubated for 10 mins measured after 30 mins by fluorescence assay", "in_short": "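Recombinant human CYP19 with MFC substrate in 0.1 M potassium phosphate pH 7.4; samples in methanol or methanol/dichloromethane, prewarmed 10 min at 37 °C with NADPH-generating cofactor mix (NADP+, MgCl2, glucose-6-phosphate, G6PDH), then 30 min reaction, stopped with 0.1 M Tris base in acetonitrile.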"}, "Aromatase [11]": {"biological_target": "T3, Aromatase", "assay": "Inhibition of human recombinant placental aromatase", "in_short": "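Recombinant human aromatase (CYP19) in microsomal incubations with fluorogenic substrate MFC, read as conversion to HFC. Compounds in methanol or methanol/dichloromethane, prewarmed 10 min at 37 °C with NADPH-regenerating mix, then enzyme/substrate in 0.1 M potassium phosphate pH 7.4 added. Activity given as % of vehicle control.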"}, "Aromatase [12]": {"biological_target": "T3, Aromatase", "assay": "Inhibition of human recombinant microsomal aromatase-mediated 7-methoxy-4-trifluoromethylcoumarin conversion to 7-hydroxytrifluoromethylcoumarin at 50 uM preincubated for 10 mins measured after 30 mins by fluorescence assay relative to control", "settings": "probe 7-methoxy-4-trifluoromethylcoumarin", "in_short": "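Recombinant human CYP19 microsomal incubation, linear-range conditions. Samples in methanol or methanol/dichloromethane, prewarmed 10 min at 37 °C with NADPH-regenerating cofactor mix. Enzyme and MFC substrate added in 0.1 M potassium phosphate pH 7.4; 30 min reaction; stopped with Tris base in acetonitrile. HFC read at Ex/Em 409/530 nm against a standard curve. Result is % activity remaining vs vehicle; mean of at least three experiments.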"}, "[13]": {"assay": "as §2", "assay_type": "ADME, organism-based, Plasma", "design": "time 0 - last, dose 100 mg/kg, route oral", "settings": "NOD/SCID, plasma", "in_short": "as §1"}},
  "data": [
    {"smiles": "CC/C(=C(/c1ccc(O)cc1)c1ccc(OCCN)cc1)c1ccccc1", "values": [
      {"measurement": "EC50", "setting": "Estrogen receptor", "result": 0.0587, "unit": "µM"},
      {"measurement": "CL/F", "setting": "[1]", "result": 1.52, "unit": "mL/min"},
      {"measurement": "AUClast", "setting": "Mus musculus [2]", "result": 5800, "unit": "ng·h/mL"},
      {"measurement": "Vd/F", "setting": "[3]", "result": 2.8, "unit": "L"},
      {"measurement": "t1/2", "setting": "Mus musculus [4]", "result": 21.4, "unit": "h"},
      {"measurement": "Cmax", "setting": "Mus musculus [5]", "result": 700, "unit": "ng/mL"},
      {"measurement": "Tmax", "setting": "Mus musculus [6]", "result": 2, "unit": "h"},
      {"measurement": "Clast", "setting": "Mus musculus [7]", "result": 100, "unit": "ng/mL"}
    ]},
    {"smiles": "CC/C(=C(\\c1ccc(O)cc1)c1ccc(OCC(N)=O)cc1)c1ccccc1", "values": [
      {"measurement": "Activity", "setting": "[8]", "result": 57, "unit": "%"},
      {"measurement": "Activity", "setting": "[9]", "result": 71, "unit": "%"},
      {"measurement": "IC50", "setting": "Aromatase [10]", "result": 9.26, "unit": "µM"}
    ]},
    {"smiles": "CC/C(=C(\\c1ccc(O)cc1)c1ccc(OCCNC)cc1)c1ccccc1", "note": "(mixture of isomers) [ENDOXIFEN]", "values": [
      {"measurement": "IC50", "setting": "Aromatase [11]", "result": 6, "unit": "µM"}
    ]},
    {"smiles": "CC/C(=C(/c1ccc(OCC(N)=O)cc1)c1ccc(OC(=O)C(C)(C)C)cc1)c1ccccc1", "values": [
      {"measurement": "inhibition at 0.5 h, 50 µM", "setting": "Aromatase [12]", "result": 0, "unit": "%"},
      {"measurement": "Activity", "setting": "[8]", "result": 56, "unit": "%"},
      {"measurement": "Activity", "setting": "[9]", "result": 45, "unit": "%"}
    ]},
    {"smiles": "CCC(=C(c1ccc(O)cc1)c1ccc(OCCN(C)C)cc1)c1ccccc1", "values": [
      {"measurement": "IC50", "setting": "Aromatase [11]", "result": 530, "unit": "µM"}
    ]},
    {"smiles": "CC/C(=C(/c1ccc(O)cc1)c1ccc(OC(=O)C(C)(C)C)cc1)c1ccccc1", "values": [
      {"measurement": "inhibition at 0.5 h, 50 µM", "setting": "Aromatase [12]", "result": 8, "unit": "%"},
      {"measurement": "Activity", "setting": "[8]", "result": 68, "unit": "%"},
      {"measurement": "Activity", "setting": "[9]", "result": 68, "unit": "%"}
    ]},
    {"smiles": "CC/C(=C(\\c1ccc(O)cc1)c1ccc(OCCN)cc1)c1ccccc1", "values": [
      {"measurement": "EC50", "setting": "Estrogen receptor", "result": 0.017, "unit": "µM"},
      {"measurement": "CL/F", "setting": "[1]", "result": 0.267, "unit": "mL/min"},
      {"measurement": "AUC(0-t)", "setting": "[13]", "result": 35100, "unit": "ng·h/mL"},
      {"measurement": "Vd/F", "setting": "[3]", "result": 0.5, "unit": "L"},
      {"measurement": "t1/2", "setting": "Mus musculus [4]", "result": 22.7, "unit": "h"},
      {"measurement": "Cmax", "setting": "Mus musculus [5]", "result": 2100, "unit": "ng/mL"},
      {"measurement": "Tmax", "setting": "Mus musculus [6]", "result": 1, "unit": "h"},
      {"measurement": "Clast", "setting": "Mus musculus [7]", "result": 900, "unit": "ng/mL"}
    ]},
    {"smiles": "CCC(=C(c1ccc(O)cc1)c1ccc(O)cc1)c1ccccc1", "values": [
      {"measurement": "Activity", "setting": "[8]", "result": 80, "unit": "%"}
    ]}
  ]
}
